Each block holds one compound with its values, some of them ahead of it. Activity calls are given as the source filed them.
Columns and labels:
[1] = target: T1, Cerebral cortex alpha adrenergic receptor (Bos taurus, UniProt Q28838+P18130); assay: In vitro binding affinity towards alpha-adrenoceptor of calf cortex membrane Site B using [3H]-clonidine
T1 sequence (Q28838 whole entry): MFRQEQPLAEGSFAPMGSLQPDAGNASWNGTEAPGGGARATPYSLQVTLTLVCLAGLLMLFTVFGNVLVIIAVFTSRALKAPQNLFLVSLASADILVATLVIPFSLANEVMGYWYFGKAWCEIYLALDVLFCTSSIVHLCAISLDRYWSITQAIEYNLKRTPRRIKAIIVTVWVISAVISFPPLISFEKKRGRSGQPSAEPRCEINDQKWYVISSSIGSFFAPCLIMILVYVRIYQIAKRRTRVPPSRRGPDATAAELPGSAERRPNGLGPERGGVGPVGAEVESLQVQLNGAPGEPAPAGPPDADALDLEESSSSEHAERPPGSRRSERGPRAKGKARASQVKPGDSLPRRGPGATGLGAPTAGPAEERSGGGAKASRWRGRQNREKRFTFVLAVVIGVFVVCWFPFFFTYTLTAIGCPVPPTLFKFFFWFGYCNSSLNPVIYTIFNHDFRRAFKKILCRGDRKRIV
T1 sequence (P18130 whole entry): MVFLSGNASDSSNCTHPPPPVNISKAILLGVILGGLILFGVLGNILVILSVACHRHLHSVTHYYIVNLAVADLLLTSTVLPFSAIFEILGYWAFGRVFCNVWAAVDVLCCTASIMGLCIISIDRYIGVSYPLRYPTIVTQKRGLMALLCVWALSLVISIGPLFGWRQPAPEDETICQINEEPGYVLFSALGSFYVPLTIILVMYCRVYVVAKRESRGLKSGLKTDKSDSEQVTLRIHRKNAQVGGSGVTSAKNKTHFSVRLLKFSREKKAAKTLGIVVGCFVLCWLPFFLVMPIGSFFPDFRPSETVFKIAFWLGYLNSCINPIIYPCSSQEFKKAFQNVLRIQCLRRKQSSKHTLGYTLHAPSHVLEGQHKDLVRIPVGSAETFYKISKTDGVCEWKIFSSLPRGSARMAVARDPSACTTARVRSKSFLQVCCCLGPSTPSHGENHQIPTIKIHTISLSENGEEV

[2] = system: Mus musculus; assay: In vivo Antagonism (ip) of 0.1 mg/kg clonidine-induced analgesia (po) determined in phenylquinone-induced writhing assay at 10 mg/kg dose; the ratio being 4/10; format: functional, organism-based
Outline: (§1)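 Male mice (18–22 g) receive the test substance ip, then clonidine 0.1 mg/kg po 30 min later. Phenylquinone is given ip 20 min after clonidine. Mice writhing 5–15 min after phenylquinone count as reactors. The result is the number of mice, out of n = 10 per experiment, in which clonidine analgesia is reversed.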

[3] = target: T1, Cerebral cortex alpha adrenergic receptor; assay: In vitro binding affinity towards alpha-adrenoceptor of calf cortex membrane Site A using [3H]clonidine
[4] = (§2) In vitro antihistamine activity, by activation of guinea pig cerebral cortex adenylate cyclase by histamine mediated by both H1 and H2 receptors; format: functional, tissue-based, Cavia porcellus
Outline: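 Adenylate cyclase preparation from guinea pig cerebral cortex, activated by histamine (acting via H1 + H2 receptors). Percent inhibition is measured in triplicate over a wide concentration range, and IC50 is calculated from those data. Psychoyos procedure.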

[5] = target: Histamine H2 receptor (Cavia porcellus, UniProt P47747); assay: In vitro antihistamine activity by activation of 4-methylhistamine mediated by Histamine H2 receptor; format: functional
Sequence of Histamine H2 receptor (P47747 whole entry): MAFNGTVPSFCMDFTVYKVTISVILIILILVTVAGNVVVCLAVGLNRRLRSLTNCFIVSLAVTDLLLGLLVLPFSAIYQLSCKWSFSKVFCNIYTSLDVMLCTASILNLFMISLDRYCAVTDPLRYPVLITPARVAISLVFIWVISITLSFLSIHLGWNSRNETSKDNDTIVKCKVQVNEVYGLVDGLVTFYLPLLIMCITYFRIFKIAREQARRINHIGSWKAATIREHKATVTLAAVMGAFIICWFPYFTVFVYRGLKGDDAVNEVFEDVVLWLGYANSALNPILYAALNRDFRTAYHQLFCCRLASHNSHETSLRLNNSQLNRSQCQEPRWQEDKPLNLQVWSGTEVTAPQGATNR

[6] = target: Adrenergic receptor alpha; assay: In vitro binding affinity towards alpha-adreno ceptor of rat forebrain using [3H]prazosin
Outline: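 Rat forebrain membranes, [3H]prazosin binding by the Greengrass and Bremner procedure, with ascorbic acid omitted from the incubation medium. Drugs are tested in triplicate over a wide concentration range in a single experiment.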

[7] = system: Mus musculus; assay: Central presynaptic alpha-blockade using [3H]rauwolscine (injected iv 20 min later and the mice were sacrificed at 35 min) (in vivo);value ranges between (1.2-5.9); format: functional; conditions: read-out: ID50 (the source's name)
Outline: (§3)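 Mice get test drug or vehicle ip at zero time, then [3H]rauwolscine iv 20 min later, and are sacrificed at 35 min. Displacement is measured in mouse forebrain. […] ID50 and 95% confidence limits follow the Granat method.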

[8] = target: serotonin (5-HT) receptor (Bos taurus); assay: In vitro binding affinity of serotonin receptor by interacting with high affinity, [3H]serotonin from calf caudate nucleus
[9] = system: Mus musculus; assay: In vivo Antagonism (ip) of 0.1 mg/kg clonidine-induced analgesia (po) determined in phenylquinone-induced writhing assay at a dose of 30 mg/kg dose; the ratio is 4/10; format: functional, organism-based; outline: as §1
[10] = system: Rattus norvegicus; assay: In vivo determination of MHPG-SO4 level in rat whole brain at a dose 0 mg/kg intraperitoneal administration; format: functional
Outline: (§4)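 Rats, five per experiment, receive test agent ip as a corn starch suspension and are sacrificed 2 h later. Whole-brain MHPG-SO4 (μg/g) is measured by the Meek and Neff procedure and expressed as a percentage of control, ± SE.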

[11] = system: Rattus norvegicus; assay: In vivo determination of MHPG-SO4 level in rat whole brain at a dose 20 mg/kg intraperitoneal administration; format: functional; outline: as §4
[12] = system: Mus musculus; assay: In vivo central presynaptic alpha-blockade using [3H]rauwolscine in mice (injected iv 20 min later and the mice were sacrificed at 35 min); format: functional; conditions: read-out: ID50 (the source's name); outline: as §3
[13] = target: serotonin (5-HT) receptor (Bos taurus)
[14] = organism: Mus musculus; assay: Antidepressant potential (duration) by using the behavioral despair model; format: functional
[15] = system: Rattus norvegicus; assay: In vivo determination of MHPG-SO4 level in rat whole brain at a dose 10 mg/kg ip administration (5 rats); format: functional; conditions: route intraperitoneal; outline: as §4
[16] = system: Rattus norvegicus; assay: In vivo determination of MHPG-SO4 level in rat whole brain at a dose 10 mg/kg intraperitoneal administration; format: functional; outline: as §4
[17] = system: Rattus norvegicus; assay: In vivo determination of MHPG-SO4 level in rat whole brain at a dose 3 0 mg/kg ip administration; format: functional; conditions: route intraperitoneal; outline: as §4
[18] = system: Rattus norvegicus; assay: In vivo determination of MHPG-SO4 level in rat whole brain at a dose 30 mg/kg ip administration (5 rats); format: functional; conditions: route intraperitoneal
Outline: (§5)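 Rats were given the test agent or vehicle ip as a suspension in corn starch. They were killed 2 h later, and MHPG-SO₄ was measured in whole brain in μg/g ± SE and as % of vehicle control. Five rats were used per experiment.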

[19] = system: Rattus norvegicus; assay: In vivo determination of MHPG-SO4 level in rat whole brain at a dose 20 mg/kg ip administration (5 rats); format: functional; conditions: route intraperitoneal; outline: as §4
[20] = system: Rattus norvegicus; assay: In vivo determination of MHPG-SO4 level in rat whole brain at a dose 0 mg/kg ip administration; format: functional; conditions: route intraperitoneal; outline: as §5
[21] = as §2
[22] = system: Rattus norvegicus; assay: In vivo determination of MHPG-SO4 level in rat whole brain at a dose 30 mg/kg ip administration; format: functional; conditions: route intraperitoneal; outline: as §5
[23] = system: Mus musculus; assay: In vivo central presynaptic alpha-blockade using [3H]rauwolscine (injected iv 20 min later and the mice were sacrificed at 35 min); conditions: read-out: ID50

IC50 [1]: 0.003 µM
IC50 [3]: 0.002 µM
IC50 [4]: 0.09 µM
IC50 [5]: 7.2 µM
IC50 [6]: 0.3 µM
IC50 [8]: 0.1 µM
SMILES: CN1CCN2c3ccccc3Cc3sccc3C2C1 (stereo unspecified)
Antagonism [2]: Partially active
ED50 [7]: 2.7 mg/kg

IC50 [1]: 0.003 µM
IC50 [3]: 0.003 µM
IC50 [13]: 0.5 µM
IC50 [4]: 0.28 µM
IC50 [5]: 19 µM
IC50 [6]: 1.4 µM
SMILES: CN1CCN2c3ccccc3Cc3ccsc3C2C1 (stereo unspecified)
Antagonism [9]: Partially active
MHPG_SO4 [10]: 0.11 µg/g
MHPG SO4 [11]: 0.21 µg/g
ED50 [12]: 3.3 mg/kg
Duration [14]: 185 s
Control [15]: 136%
MHPG_SO4 [16]: 0.15 µg/g
MHPG SO4 [17]: 0.27 µg/g
Control [18]: 245%
Control [19]: 191%

SMILES: CN1CCN2c3ccccc3Cc3ccccc3C2C1.Cl (stereo unspecified) [MIANSERIN HYDROCHLORIDE]
MHPG_SO4 [20]: 0.11 µg/g
IC50 [21]: 0.19 µM
MHPG SO4 [22]: 0.19 µg/g
Duration [14]: 186 s
IC50 [5]: 3.8 µM
ED50 [23]: 3.7 mg/kg
Control [18]: 180%

Source: ChEMBL document CHEMBL1122264, “Synthesis and biological properties of thiophene ring analogues of mianserin” (J Med Chem, 1983)
